# Measured values taken from article PMC10356740 (Journal of sleep research, 2023).
# Like-named read-outs stand apart in the source and are kept apart here.
# Experiments:
# [1] = assay type: in vivo; conditions: mouse, 10 mg/kg
# Summary of the method: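 Dosing was 10 mg/kg, s.c. or i.p. by compound, with sparse sampling of plasma and brain. Total drug measured by LC-MS/MS was multiplied by fraction unbound to give free concentrations. Fraction unbound came from 5 μM compound incubated in mouse plasma or brain homogenate by rapid equilibrium dialysis. Parameters were derived by noncompartmental analysis, with terminal half-life by best fit.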
# [2] = Fraction unbound by rapid equilibrium dialysis; assay type: in vitro ADME; conditions: mouse
# [3] = tested on: narcoleptic male orexin/tTA; TetO-DTA mice; assay: EEG/EMG sleep/wake and cataplexy scoring after dosing before dark onset; assay type: in vivo, mouse; conditions: for Latency to NREM sleep / Latency to REM sleep: vs vehicle; for Wake bout duration, treatment effect: 6-h recording; for REM/NREM ratio: entire 6-h recording; for Wake bout duration: first post-dosing hour (ZT13); for Compensatory NREM sleep after increased wakefulness: hours after the first post-dosing hour
# Summary of the method: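 Crossover in telemetered male DTA mice (n = 7) given 1, 3 or 10 mg/kg s.c. or i.p., or the matching vehicle, 15 min before ZT12, ≥3 d between doses. EEG/EMG were scored for 6 h as hourly and cumulative time per state and as bouts. NREM latency ran from dosing to the first 6 consecutive NREM epochs; REM latency to the first 3 REM epochs. Analysis used 1-way ANOVA or 2-way RM ANOVA (treatment × time), with Holm-Sidak vs vehicle.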
# [4] = tested on: narcoleptic male orexin/tTA; TetO-DTA mice; assay: EEG spectral power analysis; assay type: in vivo, mouse
# Summary of the method: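 Male orexin/tTA;TetO-DTA mice (n = 7) with subcutaneous EEG/EMG telemeters received vehicle or 1, 3 or 10 mg/kg (s.c. or i.p. by compound, 10 mL/kg) 15 min before light offset at ZT12. Design was repeated measures in balanced order, ≥3 d apart. Normalized EEG spectra were taken in 0.122 Hz bins and bands: delta 0.5–4, theta 4–9, alpha 9–12, beta 12–30, low gamma 30–60, high gamma 60–100 Hz. Each state needed ≥3 animals. Analysis was 2-way RM ANOVA with Holm-Sidak.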
# [5] = tested on: narcoleptic male orexin/tTA; TetO-DTA mice; assay: Gross motor activity, running wheel activity and subcutaneous temperature; assay type: in vivo, mouse; conditions: for Number of running bouts: ZT13
# Summary of the method: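 Gross motor activity came from the implanted subcutaneous telemeter, alongside home-cage running-wheel activity and bouts and subcutaneous temperature, analysed per ZT hour after dosing. Male DTA mice (n = 7), adapted ≥2 weeks to wheels, handling and dosing, received vehicle or 1, 3 or 10 mg/kg s.c. or i.p. 15 min before ZT12 in repeated-measures order. Analysis was 2-way RM ANOVA (treatment × time) with Holm-Sidak.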
# [6] = tested on: healthy sleep-deprived adults; conditions: Phase 1; ref Evans et al., 2019; cited from earlier work
# wild-type mice = conditions: subcutaneous; ref Yukitake et al., 2019; cited from earlier work
# [7] = tested on: narcoleptic OX2R knockout (KO) mice; conditions: subcutaneous; ref Yukitake et al., 2019; cited from earlier work
# [8] = tested on: Hcrt peptide-deficient and Hcrt neuron-ablated mice; conditions: ref Irukayama-Tomobe et al., 2017; cited from earlier work
# [9] = tested on: Hcrt receptor-deficient mice; conditions: ref Irukayama-Tomobe et al., 2017; cited from earlier work
# [10] = tested on: Hcrt-deficient, Hcrt neuron-ablated and wild-type mice; conditions: peripheral administration; ref Irukayama-Tomobe et al., 2017; cited from earlier work
# [11] = first hour, all doses 1–10 mg/kg s.c.
# [12] = first post-dosing hour, all doses s.c.
# [13] = second post-dosing hour, 10 mg/kg s.c.
# [14] = first post-dosing hour (ZT13), all doses s.c.
# [15] = first post-dosing hour (ZT13), 3 and 10 mg/kg i.p.
structure (smiles),measurement,setting,value
"COC(=O)N1CCC[C@H](NS(C)(=O)=O)[C@@H]1CO[C@H]1CC[C@@H](c2ccccc2)CC1 [TAK-925, Methyl (2R,3S)-3-[(methylsulfonyl)amino]-2-{[(cis-4-phenylcyclohexyl)oxy]methyl}piperidine-1-carboxylate]",Cmax,"[1]; brain, sc",20 ng/g
same,Tmax,"[1]; brain, sc",10 min
same,half-life,"[1]; brain, sc",53 min
same,AUC(0-t),"[1]; plasma, sc",335 ng·h/mL
same,Cmax,"[1]; plasma, sc",160 ng/mL
same,Tmax,"[1]; plasma, sc",10 min
same,half-life,"[1]; plasma, sc",36 min
same,fraction unbound at 5 μM,[2]; mouse brain homogenate,0.077
same,fraction unbound at 5 μM,[2]; mouse plasma,0.107
same,Duration of the reduction of Wake bouts,[3]; 10 mg/kg s.c.,up to 3 h
same,Cumulative time in Cataplexy,"[3]; 10 mg/kg s.c., p = 1.74 × 10^−4",suppression of Cataplexy
same,Latency to NREM sleep,"[3]; 1, 3 and 10 mg/kg s.c.",delayed NREM sleep onset
same,"Effects on arousal states (Wake, NREM, REM) across the 6-h recording",[3]; 1–10 mg/kg s.c.,transitory
same,"NREM bout duration, post hoc test per dose",[3]; 1–10 mg/kg s.c.,did not identify any specific dose
same,"REM bout duration, post hoc test per dose",[3]; 1–10 mg/kg s.c.,did not identify any specific dose
same,Latency to REM sleep,"[3]; all doses (1, 3, 10 mg/kg s.c.)",delayed REM sleep
same,"Wake bout duration, treatment effect",[3]; all doses s.c.,significant treatment effects
same,REM/NREM ratio,[3]; s.c.,unchanged
same,Hourly amount of Cataplexy,[3]; [11],eliminated
same,Hourly amount of NREM sleep,[3]; [11],eliminated
same,Hourly amount of REM sleep,[3]; [11],eliminated
same,Hourly amount of Wake,[3]; [11],caused continuous wakefulness
same,Wake bout duration,[3]; all doses s.c.,increased Wake bout duration
same,Number of bouts of Cataplexy,[3]; [12],reduced the number of bouts
same,Number of bouts of NREM,[3]; [12],reduced the number of bouts
same,Number of bouts of REM,[3]; [12],reduced the number of bouts
same,Number of bouts of Wake,[3]; [12],reduced the number of bouts
same,Number of Cataplexy bouts,"[3]; first two hours, all doses s.c.",reduced the number of Cataplexy bouts
same,Compensatory NREM sleep after increased wakefulness,[3]; s.c.,no compensatory increase in NREM sleep
same,Number of Wake bouts across the entire 6-h recording,"[3]; only 10 mg/kg s.c., p = 0.013",reduced the number of Wake bouts
same,Percent time in Cataplexy across the 6-h recording,[3]; only the highest dose (10 mg/kg s.c.),reduced Cataplexy across the entire 6-h recording period
same,REM sleep rebound after early suppression,"[3]; s.c., ZT16, 4 hours post-treatment",rebound that reached significance at ZT16
same,Cumulative time in REM sleep,"[3]; s.c., first two hours after dosing, followed by a later rebound",significant suppression of REM sleep
same,Increase of Wake bout duration,"[3]; second post-dosing hour (ZT14), highest dose s.c.",continued into the second post-dosing hour
same,Hourly amount of Cataplexy,[3]; [13],reduction of Cataplexy continued into the second post-dosing hour
same,High gamma EEG power during Wake across the entire recording period,"[4]; 10 mg/kg s.c., p = 0.02",significantly increased high gamma
same,Waking EEG high gamma power,"[4]; ZT13, 1 mg/kg s.c.",significantly increased high gamma power
same,"Waking EEG spectral power in alpha, low gamma and high gamma","[4]; ZT13, 3 and 10 mg/kg s.c.",significantly increased spectral power in all three bandwidths
same,NREM EEG delta power,"[4]; ZT14, 1 mg/kg s.c.",increased NREM delta
same,NREM EEG spectral power,"[4]; ZT14, 10 mg/kg s.c.",increased spectral power during ZT14 for all EEG bands except for low gamma
same,"Waking EEG high gamma power, persistence of effect",[4]; [13],continued into the second post-dosing hour
same,Number of running bouts,[5]; all doses s.c.,more running bouts
same,Running wheel activity,"[5]; ZT17, 10 mg/kg s.c.",Reduced running wheel activity
same,Gross motor activity,"[5]; ZT17, highest dose s.c.",reduced gross motor activity
same,Running wheel activity,"[5]; ZT18, 10 mg/kg s.c.",increase at ZT18
same,Running wheel activity,"[5]; first post-dosing hour (ZT13), 1 mg/kg s.c.",significantly increased running wheel activity
same,Gross motor activity,[5]; [14],significantly increased motor activity
same,Subcutaneous temperature (Tsc),[5]; [14],significantly increased Tsc
same,Ability to maintain wakefulness,[6],improved individuals’ ability to maintain wakefulness
same,Tolerability,[6],well-tolerated
same,Wakefulness,wild-type mice,wake-promoting
same,Wakefulness,[7],but not in narcoleptic OX2R knockout (KO) mice
COc1ccc(-c2cccc(C(=O)N(C)C)c2)cc1S(=O)(=O)Nc1cccc(NCCNC(=O)c2ccccc2N(C)C)c1 [YNT-185],Sleep onset REM periods (SOREMs),[8],reduced sleep onset REM periods (SOREMs)
same,Sleep onset REM periods (SOREMs),[9],but not in Hcrt receptor-deficient mice
same,Wakefulness,[10],promoted wakefulness
"CCNC(=O)N1CCC[C@H](NS(C)(=O)=O)[C@@H]1CO[C@H]1CC[C@@H](C(C)C)CC1 [ARN-776, (2R,3S)-N-ethyl-2-{[(cis-4-isopropylcyclohexyl)oxy]methyl}−3-[(methylsulfonyl)amino]piperidine-1-carboxamide]",Cmax,"[1]; brain, ip",13 ng/g
same,Tmax,"[1]; brain, ip",10 min
same,half-life,"[1]; brain, ip",38 min
same,AUC(0-t),"[1]; plasma, ip",191 ng·h/mL
same,Cmax,"[1]; plasma, ip",326 ng/mL
same,Tmax,"[1]; plasma, ip",10 min
same,half-life,"[1]; plasma, ip",125 min
same,fraction unbound at 5 μM,[2]; mouse brain homogenate,0.121
same,fraction unbound at 5 μM,[2]; mouse plasma,0.176
same,Number of Wake bouts across the entire 6-h recording,[3]; 3 mg/kg (p = 0.03) and 10 mg/kg (p = 0.002) i.p.,significantly reduced the number of Wake bouts
same,Cataplexy bout duration,"[3]; 3 mg/kg i.p., p = 0.046",modest effect
same,Cumulative time in Wake,"[3]; 10 mg/kg i.p., post hoc p = 0.005",significant effects
same,Cumulative time in NREM sleep,"[3]; 10 mg/kg i.p., post hoc p = 0.028",significant effects
same,Latency to REM sleep,[3]; 10 mg/kg i.p.,delayed REM sleep
same,"NREM bout duration, post hoc test per dose",[3]; 1–10 mg/kg i.p.,did not identify any specific dose
same,"REM bout duration, post hoc test per dose",[3]; 1–10 mg/kg i.p.,did not identify any specific dose
same,REM sleep rebound after early suppression,[3]; 1–10 mg/kg i.p.,rebound did not reach statistical significance
same,Percent time in Cataplexy across the 6-h recording,"[3]; all 3 doses (1, 3, 10 mg/kg i.p.)",reduced Cataplexy across the 6-h period
same,Cumulative time in Cataplexy,[3]; all 3 doses i.p.,cumulative suppression of Cataplexy
same,"Wake bout duration, treatment effect",[3]; all doses i.p.,significant treatment effects
same,REM/NREM ratio,[3]; i.p.,unchanged
same,Number of NREM bouts,"[3]; first hour post-dosing, only middle and high doses i.p.",reduced the number of NREM bouts
same,Hourly amount of NREM sleep,"[3]; first hour, 1–10 mg/kg i.p.",dose-related changes
same,Hourly amount of REM sleep,"[3]; first hour, 1–10 mg/kg i.p.",dose-related changes
same,Hourly amount of Wake,"[3]; first hour, 1–10 mg/kg i.p.",dose-related changes
same,Number of Wake bouts,"[3]; first hour, 1–10 mg/kg i.p.",dose-related effect
same,Reduction in hourly Cataplexy levels,"[3]; first hour, 1–10 mg/kg i.p.",did not reach statistical significance
same,Wake bout duration,[3]; all doses i.p.,increased Wake bout duration
same,Compensatory NREM sleep after increased wakefulness,[3]; i.p.,no compensatory increase in NREM sleep
same,Suppression of cumulative REM sleep,[3]; lower doses i.p.,limited to the first post-dosing hour
same,Number of REM bouts,[3]; only 10 mg/kg i.p.,reduced the number of REM bouts
same,Latency to NREM sleep,[3]; only 3 and 10 mg/kg i.p. (not 1 mg/kg),delayed NREM
same,Number of Cataplexy bouts,[3]; only the two highest concentrations i.p.,effective during the first and later hours
same,Number of Wake bouts,"[3]; second hour, only 10 mg/kg i.p.",reduced the number of Wake bouts
same,High gamma EEG power during Wake across the entire recording period,"[4]; 10 mg/kg i.p., p = 0.04",significantly increased high gamma
same,Waking EEG low and high gamma power,"[4]; ZT13, 3 mg/kg i.p.",significantly increased
same,NREM EEG alpha and high gamma power,"[4]; ZT14, 10 mg/kg i.p.",significant reductions
same,NREM EEG high gamma power,"[4]; ZT15, 10 mg/kg i.p.",reduction of high gamma continued into ZT15
same,"Waking EEG power in alpha, low gamma and high gamma","[4]; first post-dosing hour, 10 mg/kg i.p.",significantly increased power in all three of these bands
same,Number of running bouts,[5]; 3 and 10 mg/kg i.p.,more running bouts
same,Gross motor activity,"[5]; ZT15, highest dose i.p.",reduced gross motor activity
same,Gross motor activity,[5]; [15],significantly increased motor activity
same,Running wheel activity,[5]; [15],significantly increased running wheel activity
same,Subcutaneous temperature (Tsc),[5]; [15],significantly increased Tsc
